Test results taken from ChEMBL document CHEMBL3792362 (Bioorg Med Chem Lett, 2016).
pIC50: −log10 of the molar value. Calls of active or inactive are those of the source. The calls are words filed in the database; no cut-off is given here.

Test system: U-937
Experiment: Inhibition of LPS/IFN-gamma-induced PGE2 production in PMA-treated human U937 cells at 25 uM after 17 to 20 hrs by enzyme immunoassay relative to control
Type: functional
Settings: not given
Method in brief: (§1)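 Cells (5 × 10⁵/well) attached 24 h, then stimulated with recombinant IFN-γ 100 U/mL and LPS 2 µg/mL with or without compound (DMSO vehicle, 0.1% final), 17–20 h at 37 °C, 5% CO₂. U937 were first differentiated with 200 nM PMA for 24 h, then serum-free overnight. Supernatant PGE₂ quantified against standard curves; dose-response 0.78–50 µM, means ± SD of three samples.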
With `COc1ccc(/C=C2\CCC/C(=C\c3ccc(O)c(OC)c3)C2=O)cc1` the inhibition at 25 µM was 86%.
In the case of `COc1cc(/C=C2\CCC/C(=C\c3ccc(Br)cc3)C2=O)ccc1O`, the inhibition at 25 µM was 87%.
`O=C1/C(=C/c2ccc(-c3ccc(F)cc3)cc2)CCC/C1=C\c1ccc(Cl)c(Cl)c1` showed an inhibition at 25 µM of 76%.
In the case of `COc1cc(/C=C/C(=O)CC(=O)/C=C/c2ccc(O)c(OC)c2)ccc1O` [CURCUMIN], the inhibition at 25 µM was 94%.
Work on `Cc1ccc(/C=C2\CCC/C(=C\c3cccc4ccccc34)C2=O)cc1` yielded an inhibition at 25 µM of 66%.
In the case of `COc1cc(/C=C2\CCC/C(=C\c3ccc(O)cc3)C2=O)ccc1O`, the inhibition at 25 µM was 88%.
`CCN(CC)c1ccc(/C=C2\CCC/C(=C\c3ccc(-c4ccc(F)cc4)cc3)C2=O)cc1` showed an inhibition at 25 µM of 72%.
Compound `Cc1ccc(/C=C2\CCC/C(=C\c3ccc(C)o3)C2=O)cc1` has an inhibition at 25 µM of 84%.

Test system: not listed separately
Experiment: Cytotoxicity against mouse RAW264.7 cells assessed as cell viability at 25 uM by MTT assay relative to control
Type: cell-based
Settings: read-out: Activity
Method in brief: (§2)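 After 17–20 h stimulation with 100 U/mL IFN-γ plus 2 µg/mL LPS (±compound, DMSO final 0.1%) at 37 °C, 5% CO₂, supernatant removed; MTT (5 mg/mL stock, 20 µL) added, 4 h at 37 °C; formazan dissolved in DMSO, absorbance at 570 nm. U937 were PMA-differentiated (200 nM, 24 h), then serum-free overnight; RAW264.7 grown in DMEM/10% FBS.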
In the case of `COc1ccc(/C=C2\CCC/C(=C\c3ccc(O)c(OC)c3)C2=O)cc1`, the viability at 25 µM was < 50%.
For `COc1cc(/C=C2\CCC/C(=C\c3ccc(Br)cc3)C2=O)ccc1O`, the viability at 25 µM was < 50%.
For `O=C1/C(=C/c2ccc(-c3ccc(F)cc3)cc2)CCC/C1=C\c1ccc(Cl)c(Cl)c1`, the viability at 25 µM was 100%.
In the case of `COc1cc(/C=C/C(=O)CC(=O)/C=C/c2ccc(O)c(OC)c2)ccc1O` [CURCUMIN], the viability at 25 µM was 90%.
Compound `Cc1ccc(/C=C2\CCC/C(=C\c3cccc4ccccc34)C2=O)cc1` has a viability at 25 µM of 100%.
With `COc1cc(/C=C2\CCC/C(=C\c3ccc(O)cc3)C2=O)ccc1O` the viability at 25 µM was < 50%.
Work on `CCN(CC)c1ccc(/C=C2\CCC/C(=C\c3ccc(-c4ccc(F)cc4)cc3)C2=O)cc1` yielded a viability at 25 µM of 94%.
Compound `Cc1ccc(/C=C2\CCC/C(=C\c3ccc(C)o3)C2=O)cc1` has a viability at 25 µM of 83%.

Test system: not listed separately
Experiment: Cytotoxicity against PMA-treated human U937 cells assessed as cell viability at 25 uM by MTT assay relative to control
Type: cell-based, U-937
Settings: read-out: Activity
Method in brief: as §2
`COc1ccc(/C=C2\CCC/C(=C\c3ccc(O)c(OC)c3)C2=O)cc1` gave a viability at 25 µM of 100%.
Compound `COc1cc(/C=C2\CCC/C(=C\c3ccc(Br)cc3)C2=O)ccc1O` has a viability at 25 µM of 100%.
Compound `O=C1/C(=C/c2ccc(-c3ccc(F)cc3)cc2)CCC/C1=C\c1ccc(Cl)c(Cl)c1` has a viability at 25 µM of 94%.
In the case of `COc1cc(/C=C/C(=O)CC(=O)/C=C/c2ccc(O)c(OC)c2)ccc1O` [CURCUMIN], the viability at 25 µM was 95%.
Compound `Cc1ccc(/C=C2\CCC/C(=C\c3cccc4ccccc34)C2=O)cc1` has a viability at 25 µM of 94%.
For `COc1cc(/C=C2\CCC/C(=C\c3ccc(O)cc3)C2=O)ccc1O`, the viability at 25 µM was 100%.
`CCN(CC)c1ccc(/C=C2\CCC/C(=C\c3ccc(-c4ccc(F)cc4)cc3)C2=O)cc1` gave a viability at 25 µM of 100%.
In the case of `Cc1ccc(/C=C2\CCC/C(=C\c3ccc(C)o3)C2=O)cc1`, the viability at 25 µM was 98%.

Test system: RAW264.7
Experiment: Inhibition of LPS/IFN-gamma-induced PGE2 production in mouse RAW264.7 cells after 17 to 20 hrs by enzyme immunoassay
Type: functional, cell-based
Settings: not given
Method in brief: as §1
For `COc1ccc(/C=C2\CCC/C(=C\c3ccc(O)c(OC)c3)C2=O)cc1`, the pIC50 was 6.11.
In the case of `COc1cc(/C=C/C(=O)CC(=O)/C=C/c2ccc(O)c(OC)c2)ccc1O` [CURCUMIN], the pIC50 was 4.80.
`COc1cc(/C=C2\CCC/C(=C\c3ccc(O)cc3)C2=O)ccc1O` showed a pIC50 of 5.72.
Compound `Cc1ccc(/C=C2\CCC/C(=C\c3ccc(C)o3)C2=O)cc1` has a pIC50 of 5.31.

Test system: U-937
Experiment: Inhibition of LPS/IFN-gamma-induced PGE2 production in PMA-treated human U937 cells after 17 to 20 hrs by enzyme immunoassay
Type: functional, cell-based
Settings: not given
Method in brief: as §1
Work on `COc1ccc(/C=C2\CCC/C(=C\c3ccc(O)c(OC)c3)C2=O)cc1` yielded a pIC50 of 6.02.
With `COc1cc(/C=C/C(=O)CC(=O)/C=C/c2ccc(O)c(OC)c2)ccc1O` [CURCUMIN] the pIC50 was 5.73.
For `COc1cc(/C=C2\CCC/C(=C\c3ccc(O)cc3)C2=O)ccc1O`, the pIC50 was 6.04.
With `Cc1ccc(/C=C2\CCC/C(=C\c3ccc(C)o3)C2=O)cc1` the pIC50 was 5.78 and the inhibition was “Dose-dependent effect”.

Test system: RAW264.7
Experiment: Inhibition of LPS/IFN-gamma-induced nitric oxide production in mouse RAW264.7 cells at 25 uM relative to control
Type: functional
Settings: not given
With `COc1ccc(/C=C2\CCC/C(=C\c3ccc(O)c(OC)c3)C2=O)cc1` the inhibition at 25 µM was 100%.
With `COc1cc(/C=C2\CCC/C(=C\c3ccc(Br)cc3)C2=O)ccc1O` the inhibition at 25 µM was 100%.
For `O=C1/C(=C/c2ccc(-c3ccc(F)cc3)cc2)CCC/C1=C\c1ccc(Cl)c(Cl)c1`, the inhibition was “inactive”.
For `COc1cc(/C=C/C(=O)CC(=O)/C=C/c2ccc(O)c(OC)c2)ccc1O` [CURCUMIN], the inhibition at 25 µM was 85%.
In the case of `Cc1ccc(/C=C2\CCC/C(=C\c3cccc4ccccc34)C2=O)cc1`, the inhibition was “inactive”.
In the case of `COc1cc(/C=C2\CCC/C(=C\c3ccc(O)cc3)C2=O)ccc1O`, the inhibition at 25 µM was 100%.
For `CCN(CC)c1ccc(/C=C2\CCC/C(=C\c3ccc(-c4ccc(F)cc4)cc3)C2=O)cc1`, the inhibition was “inactive”.
With `Cc1ccc(/C=C2\CCC/C(=C\c3ccc(C)o3)C2=O)cc1` the inhibition at 25 µM was 99%.

Biological target: T1, Prostaglandin G/H synthase 1 (Ovis aries) (UniProt P05979)
T1 sequence (whole entry): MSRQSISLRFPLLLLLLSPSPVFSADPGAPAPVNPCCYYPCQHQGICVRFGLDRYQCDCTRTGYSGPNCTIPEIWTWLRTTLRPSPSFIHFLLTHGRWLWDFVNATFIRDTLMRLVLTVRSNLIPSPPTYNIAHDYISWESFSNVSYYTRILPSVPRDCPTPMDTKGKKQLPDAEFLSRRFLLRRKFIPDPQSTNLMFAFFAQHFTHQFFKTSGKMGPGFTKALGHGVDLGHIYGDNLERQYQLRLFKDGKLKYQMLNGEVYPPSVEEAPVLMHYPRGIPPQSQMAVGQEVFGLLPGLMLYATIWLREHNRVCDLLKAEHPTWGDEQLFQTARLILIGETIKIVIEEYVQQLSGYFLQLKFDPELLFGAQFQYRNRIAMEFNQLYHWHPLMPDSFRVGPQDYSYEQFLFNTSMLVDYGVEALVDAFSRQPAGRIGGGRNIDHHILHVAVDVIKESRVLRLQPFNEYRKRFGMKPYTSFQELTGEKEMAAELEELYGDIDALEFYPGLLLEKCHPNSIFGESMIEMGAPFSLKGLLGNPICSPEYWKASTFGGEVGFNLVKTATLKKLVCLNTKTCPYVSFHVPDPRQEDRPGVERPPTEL
Experiment: Inhibition of ovine COX1 at 25 uM by ELISA relative to control
Settings: not given
Method in brief: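 COX-1 (ovine) inhibition measured with a commercial ovine/human COX inhibitor screening ELISA kit per manufacturer's protocol; prostaglandin concentrations read on a microplate reader and calculated from standard curves.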
In the case of `COc1ccc(/C=C2\CCC/C(=C\c3ccc(O)c(OC)c3)C2=O)cc1`, the inhibition was “inactive”.
For `COc1cc(/C=C/C(=O)CC(=O)/C=C/c2ccc(O)c(OC)c2)ccc1O` [CURCUMIN], the inhibition was “inactive”.
In the case of `COc1cc(/C=C2\CCC/C(=C\c3ccc(O)cc3)C2=O)ccc1O`, the inhibition was “inactive”.
In the case of `Cc1ccc(/C=C2\CCC/C(=C\c3ccc(C)o3)C2=O)cc1`, the inhibition was “inactive”.

Test system: not listed separately
Experiment: Inhibition of COX in CD1 mouse epidermal microsomes using [14C]arachidonic acid as substrate assessed as PGE2, PGF2alpha, and PGD2 formation by TLC/liquid scintillation spectrometry method
Parameters: species or system Skin epidermis
Settings: not given
With `COc1cc(/C=C/C(=O)CC(=O)/C=C/c2ccc(O)c(OC)c2)ccc1O` [CURCUMIN] the pIC50 was 4.28.

Test system: not listed separately
Experiment: Inhibition of COX in CD1 mouse epidermal cytosolic fractions using [14C]arachidonic acid as substrate assessed as PGE2, PGF2alpha, and PGD2 formation by TLC/liquid scintillation spectrometry method
Settings: not given
In the case of `COc1cc(/C=C/C(=O)CC(=O)/C=C/c2ccc(O)c(OC)c2)ccc1O` [CURCUMIN], the pIC50 was 5.30.

Test system: RAW264.7
Experiment: Inhibition of LPS/IFN-gamma-induced PGE2 production in mouse RAW264.7 cells at 25 uM after 17 to 20 hrs by enzyme immunoassay relative to control
Type: functional
Settings: not given
Method in brief: as §1
`COc1ccc(/C=C2\CCC/C(=C\c3ccc(O)c(OC)c3)C2=O)cc1` gave an inhibition at 25 µM of 96%.
For `COc1cc(/C=C2\CCC/C(=C\c3ccc(Br)cc3)C2=O)ccc1O`, the inhibition at 25 µM was 96%.
`O=C1/C(=C/c2ccc(-c3ccc(F)cc3)cc2)CCC/C1=C\c1ccc(Cl)c(Cl)c1` gave an inhibition at 25 µM of 59%.
`COc1cc(/C=C/C(=O)CC(=O)/C=C/c2ccc(O)c(OC)c2)ccc1O` [CURCUMIN] gave an inhibition at 25 µM of 78%.
In the case of `Cc1ccc(/C=C2\CCC/C(=C\c3cccc4ccccc34)C2=O)cc1`, the inhibition at 25 µM was 74%.
Work on `COc1cc(/C=C2\CCC/C(=C\c3ccc(O)cc3)C2=O)ccc1O` yielded an inhibition at 25 µM of 96%.
Compound `CCN(CC)c1ccc(/C=C2\CCC/C(=C\c3ccc(-c4ccc(F)cc4)cc3)C2=O)cc1` has an inhibition at 25 µM of 65%.
`Cc1ccc(/C=C2\CCC/C(=C\c3ccc(C)o3)C2=O)cc1` showed an inhibition at 25 µM of 92%.
